Values after ≈ are worked out from the molar mass of the structure shown. Active and inactive are the calls of the source. The calls are words filed in the database; no cut-off is given here.
What was measured:
[1] = target: Human immunodeficiency virus type 1 reverse transcriptase (Human immunodeficiency virus 1) (UniProt Q72547); assay: Inhibition of HIV1 reverse transcriptase
P388 = assay: Cytotoxicity against mouse P388 cells; type: functional, cell-based
In short: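 P388 mouse leukemia cells; cytotoxicity reported as IC50 in μg/ml.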

Candida albicans = assay: Antimicrobial activity against Candida albicans; type: functional

| SMILES | Activity [1] | MIC (Candida albicans) [µg/mL] | IC50 (P388) [µg/mL] |
| --- | --- | --- | --- |
| CC(=O)OC1=C(C[C@]2(C)[C@@H](C)CC[C@]3(C)C(C)=CCC[C@@H]23)C(=O)C=CC1=O | inactive |  | 10 (≈ 27 µM) |
| CC1=CCC[C@H]2[C@](C)(Cc3c(O)ccc(O)c3O)[C@@H](C)CC[C@]12C | inactive |  |  |
| CC(=O)Oc1c(O)ccc(O)c1C[C@]1(C)[C@@H](C)CC[C@]2(C)C(C)=CCC[C@@H]12 | inactive | 12.5 (≈ 33.6 µM) | < 0.6 |
| COC1=CC(=O)C(C[C@]2(C)[C@@H](C)CC[C@]3(C)C(C)=CCC[C@@H]23)=C(O)C1=O | Active |  | > 20 |

Now from value to molecule, other results behind:

| Activity [1] | MIC (Candida albicans) [µg/mL] | SMILES | IC50 (P388) [µg/mL] |
| --- | --- | --- | --- |
| Active | 12.5 (≈ 38.1 µM) | CC1=CCC[C@H]2[C@](C)(CC3=CC(=O)C=C(O)C3=O)[C@@H](C)CC[C@]12C | 0.6 (≈ 1.83 µM) |
| Active | 50 (≈ 145 µM) | CC1=CCC[C@H]2[C@](C)(CC3=C(O)C(=O)C=C(O)C3=O)[C@@H](C)CC[C@]12C | 1.2 (≈ 3.48 µM) |

Source: ChEMBL document CHEMBL1158936, “New avarone and avarol derivatives from the marine sponge Dysidea cinerea” (J Nat Prod, 1991)
